Source: ChEMBL document CHEMBL2086318, “Synthesis and in vitro antimycobacterial activity of 2-methoxybenzanilides and their thioxo analogues” (Eur J Med Chem, 2012)
Converted amounts (≈) assume the structure as drawn.

Legend:
[1] = tested on: Mycobacterium tuberculosis; experiment: Antimycobacterial activity against Mycobacterium tuberculosis My 331/88 after 14 days by micromethod; assay type: functional; details: My 331/88, 336 h
Procedure, shortened: (§1)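 MIC by micromethod at 37 °C, read after 14 and 21 days. Inocula were M. tuberculosis My 331/88 at 10^-3 dilution and M. avium My 330/88 at 10^-5 dilution. Compounds added in DMSO across 1000, 500, 250, 125, 62.5, 32, 16, 8, 4, 2, 1 and 0.5; isoniazid standard in sterile water. MIC taken as the lowest concentration inhibiting growth.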

[2] = tested on: Mycobacterium tuberculosis; experiment: Antimycobacterial activity against Mycobacterium tuberculosis My 331/88 after 21 days by micromethod; assay type: functional; details: My 331/88, 504 h; procedure, shortened: as §1
Mycobacterium avium [3] = experiment: Antimycobacterial activity against Mycobacterium avium My 330/88 after 14 days by micromethod; assay type: functional; details: My 330/88, 336 h
Mycobacterium avium [4] = experiment: Antimycobacterial activity against Mycobacterium avium My 330/88 after 21 days by micromethod; assay type: functional; details: My 330/88, 504 h
Mycobacterium kansasii [5] = experiment: Antimycobacterial activity against Mycobacterium kansasii My 235/80 after 7 days by micromethod; assay type: functional; details: My 235/80, 168 h
Mycobacterium kansasii [6] = experiment: Antimycobacterial activity against Mycobacterium kansasii My 235/80 after 14 days by micromethod; assay type: functional; details: My 235/80, 336 h
Mycobacterium kansasii [7] = experiment: Antimycobacterial activity against Mycobacterium kansasii My 235/80 after 21 days by micromethod; assay type: functional; details: My 235/80, 504 h
Mycobacterium kansasii [8] = experiment: Antimycobacterial activity against Mycobacterium kansasii My 6509/96 clinical isolate after 7 days by micromethod; assay type: functional; details: My 6509/96, 168 h
Mycobacterium kansasii [9] = experiment: Antimycobacterial activity against Mycobacterium kansasii My 6509/96 clinical isolate after 14 days by micromethod; assay type: functional; details: My 6509/96, 336 h
Mycobacterium kansasii [10] = experiment: Antimycobacterial activity against Mycobacterium kansasii My 6509/96 clinical isolate after 21 days by micromethod; assay type: functional; details: My 6509/96, 504 h
[11] = target: T1, Isocitrate lyase (Mycobacterium tuberculosis) (UniProt P9WKK7); experiment: Inhibition of Mycobacterium tuberculosis H37Rv isocitrate lyase expressed in Escherichia coli BL21(DE3) using (+)-potassium Ds-threo-isocitrate as substrate assessed as glyoxylate phenyl hydrazone formation at 100 umol/L by spectrophotometry
T1 sequence (whole entry): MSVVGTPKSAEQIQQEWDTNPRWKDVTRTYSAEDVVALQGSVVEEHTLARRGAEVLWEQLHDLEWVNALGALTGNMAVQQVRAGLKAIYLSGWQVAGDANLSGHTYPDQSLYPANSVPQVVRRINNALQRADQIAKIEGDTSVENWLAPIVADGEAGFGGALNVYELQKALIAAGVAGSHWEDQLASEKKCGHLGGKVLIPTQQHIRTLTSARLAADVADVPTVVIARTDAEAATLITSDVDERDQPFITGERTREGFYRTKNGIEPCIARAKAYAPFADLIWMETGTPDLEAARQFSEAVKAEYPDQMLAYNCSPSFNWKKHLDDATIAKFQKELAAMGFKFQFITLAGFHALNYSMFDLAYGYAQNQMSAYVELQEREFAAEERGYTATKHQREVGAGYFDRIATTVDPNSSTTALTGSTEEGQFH

HepG2 = experiment: Cytotoxicity against human HepG2 cells after 24 hrs by CellTiter assay; assay type: cell-based; details: HepG2, 24 h
Procedure, shortened: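 Hep G2 cells (passage 12), 10,000 per well in MEM with 1% glutamine, 10% FBS and 1% nonessential amino acids, preincubated 24 h at 37 °C, 5% CO2. Compounds dissolved in DMSO, tested at eight concentrations in quadruplicate for 24 h at 37 °C. MTS-type reagent added for 1.5 h, absorbance read at 490 nm. IC50 = concentration reducing viability to 50% of control.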

[12] = Selectivity ratio of IC50 for human HepG2 cells to MIC for Mycobacterium tuberculosis My 331/88 after 14 days; assay type: functional
Procedure, shortened: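 HepG2 cells (passage 12) at 10,000 cells/well in MEM with 10% FBS, 1% glutamine and 1% nonessential amino acids, pre-incubated 24 h at 37 °C, 5% CO2. Compounds in DMSO at eight concentrations in quadruplicate for 24 h. MTS-type reagent added for 1.5 h, absorbance at 490 nm. IC50 from curve fit. SI = IC50 / 14-day MIC against M. tuberculosis 331/88.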

Compound | MIC [1] [µM] | MIC [2] [µM] | MIC (Mycobacterium avium [3]) [µM] | MIC (Mycobacterium avium [4]) [µM] | MIC (Mycobacterium kansasii [5]) [µM] | MIC (Mycobacterium kansasii [6]) [µM] | MIC (Mycobacterium kansasii [7]) [µM] | MIC (Mycobacterium kansasii [8]) [µM] | MIC (Mycobacterium kansasii [9]) [µM] | MIC (Mycobacterium kansasii [10]) [µM] | inhibition [11] [%] | IC50 (HepG2) [µM] | Selectivity ratio [12]
COc1cc(Cl)ccc1C(=S)Nc1ccc(Cl)cc1 | 4 (≈ 1.25 µg/mL) | 16 (≈ 5 µg/mL) | 32 (≈ 9.99 µg/mL) | 32 (≈ 9.99 µg/mL) | 32 (≈ 9.99 µg/mL) | 62.5 (≈ 19.5 µg/mL) | 62.5 (≈ 19.5 µg/mL) | 16 (≈ 5 µg/mL) | 32 (≈ 9.99 µg/mL) | 62.5 (≈ 19.5 µg/mL) | 39 | 2.93 | 0.73
COc1cc(Cl)ccc1C(=S)Nc1ccc(Cl)c(Cl)c1 | 2 (≈ 0.693 µg/mL) | 8 (≈ 2.77 µg/mL) | 32 (≈ 11.1 µg/mL) | 32 (≈ 11.1 µg/mL) | 16 (≈ 5.55 µg/mL) | 32 (≈ 11.1 µg/mL) | 62.5 (≈ 21.7 µg/mL) | 16 (≈ 5.55 µg/mL) | 32 (≈ 11.1 µg/mL) | 32 (≈ 11.1 µg/mL) | 17 | 6.5 | 3.25
COc1cc(Cl)ccc1C(=S)Nc1ccc(Br)cc1 | 4 (≈ 1.43 µg/mL) | 16 (≈ 5.71 µg/mL) | 16 (≈ 5.71 µg/mL) | 62.5 (≈ 22.3 µg/mL) | 32 (≈ 11.4 µg/mL) | 62.5 (≈ 22.3 µg/mL) | 62.5 (≈ 22.3 µg/mL) | 16 (≈ 5.71 µg/mL) | 32 (≈ 11.4 µg/mL) | 62.5 (≈ 22.3 µg/mL) | 27 | 3.55 | 0.89
COc1cc(Cl)ccc1C(=S)Nc1cccc(Cl)c1 | 4 (≈ 1.25 µg/mL) | 16 (≈ 5 µg/mL) | 16 (≈ 5 µg/mL) | 16 (≈ 5 µg/mL) | 16 (≈ 5 µg/mL) | 32 (≈ 9.99 µg/mL) | 32 (≈ 9.99 µg/mL) | 16 (≈ 5 µg/mL) | 32 (≈ 9.99 µg/mL) | 32 (≈ 9.99 µg/mL) | 20 | 11.7 | 2.92
COc1ccc(Cl)cc1C(=O)Nc1ccc(C(F)(F)F)cc1 | 250 (≈ 82.4 µg/mL) | 250 (≈ 82.4 µg/mL) | 250 (≈ 82.4 µg/mL) | 250 (≈ 82.4 µg/mL) | 125 (≈ 41.2 µg/mL) | 500 (≈ 165 µg/mL) | 500 (≈ 165 µg/mL) | 62.5 (≈ 20.6 µg/mL) | 250 (≈ 82.4 µg/mL) | 250 (≈ 82.4 µg/mL) |  |  | 
COc1ccc(Cl)cc1C(=S)Nc1cccc(Br)c1 | 32 (≈ 11.4 µg/mL) | 32 (≈ 11.4 µg/mL) | 32 (≈ 11.4 µg/mL) | 32 (≈ 11.4 µg/mL) | 16 (≈ 5.71 µg/mL) | 32 (≈ 11.4 µg/mL) | 32 (≈ 11.4 µg/mL) | 32 (≈ 11.4 µg/mL) | 32 (≈ 11.4 µg/mL) | 32 (≈ 11.4 µg/mL) |  |  | 
COc1cc(Cl)ccc1C(=O)Nc1ccc(Br)cc1 | 62.5 (≈ 21.3 µg/mL) | 125 (≈ 42.6 µg/mL) | 8 (≈ 2.72 µg/mL) | 32 (≈ 10.9 µg/mL) | 4 (≈ 1.36 µg/mL) | 8 (≈ 2.72 µg/mL) | 32 (≈ 10.9 µg/mL) | 4 (≈ 1.36 µg/mL) | 8 (≈ 2.72 µg/mL) | 32 (≈ 10.9 µg/mL) |  |  | 
COc1cc(Cl)ccc1C(=S)Nc1cccc([N+](=O)[O-])c1 | 8 (≈ 2.58 µg/mL) | 16 (≈ 5.16 µg/mL) | 16 (≈ 5.16 µg/mL) | 16 (≈ 5.16 µg/mL) | 32 (≈ 10.3 µg/mL) | 32 (≈ 10.3 µg/mL) | 62.5 (≈ 20.2 µg/mL) | 8 (≈ 2.58 µg/mL) | 16 (≈ 5.16 µg/mL) | 32 (≈ 10.3 µg/mL) |  |  | 
COc1ccc(Cl)cc1C(=O)Nc1ccc(Cl)c(Cl)c1 | 125 (≈ 41.3 µg/mL) | 125 (≈ 41.3 µg/mL) | 250 (≈ 82.6 µg/mL) | 250 (≈ 82.6 µg/mL) | 62.5 (≈ 20.7 µg/mL) | 250 (≈ 82.6 µg/mL) | 250 (≈ 82.6 µg/mL) | 62.5 (≈ 20.7 µg/mL) | 125 (≈ 41.3 µg/mL) | 125 (≈ 41.3 µg/mL) |  |  | 
COc1cc(Cl)ccc1C(=O)Nc1ccc(Cl)c(Cl)c1 | 125 (≈ 41.3 µg/mL) | 125 (≈ 41.3 µg/mL) | 125 (≈ 41.3 µg/mL) | 125 (≈ 41.3 µg/mL) | 125 (≈ 41.3 µg/mL) | 125 (≈ 41.3 µg/mL) | 125 (≈ 41.3 µg/mL) | 125 (≈ 41.3 µg/mL) | 125 (≈ 41.3 µg/mL) | 125 (≈ 41.3 µg/mL) |  |  | 
COc1ccc(Cl)cc1C(=S)Nc1ccc(Br)cc1 | 16 (≈ 5.71 µg/mL) | 16 (≈ 5.71 µg/mL) | 16 (≈ 5.71 µg/mL) | 16 (≈ 5.71 µg/mL) | 62.5 (≈ 22.3 µg/mL) | 250 (≈ 89.2 µg/mL) | 250 (≈ 89.2 µg/mL) | 16 (≈ 5.71 µg/mL) | 32 (≈ 11.4 µg/mL) | 32 (≈ 11.4 µg/mL) |  |  | 
COc1ccc(Cl)cc1C(=O)Nc1ccc([N+](=O)[O-])cc1 | 125 (≈ 38.3 µg/mL) | 125 (≈ 38.3 µg/mL) | 125 (≈ 38.3 µg/mL) | 125 (≈ 38.3 µg/mL) | 125 (≈ 38.3 µg/mL) | 125 (≈ 38.3 µg/mL) | 125 (≈ 38.3 µg/mL) | 125 (≈ 38.3 µg/mL) | 125 (≈ 38.3 µg/mL) | 125 (≈ 38.3 µg/mL) |  |  | 
COc1ccc(Cl)cc1C(=O)Nc1ccc(Cl)cc1 | 62.5 (≈ 18.5 µg/mL) | 62.5 (≈ 18.5 µg/mL) | 62.5 (≈ 18.5 µg/mL) | 62.5 (≈ 18.5 µg/mL) | 62.5 (≈ 18.5 µg/mL) | 250 (≈ 74 µg/mL) | 250 (≈ 74 µg/mL) | 62.5 (≈ 18.5 µg/mL) | 125 (≈ 37 µg/mL) | 125 (≈ 37 µg/mL) |  |  | 
COc1ccc(Cl)cc1C(=O)Nc1ccc(Br)cc1 | 16 (≈ 5.45 µg/mL) | 16 (≈ 5.45 µg/mL) | 16 (≈ 5.45 µg/mL) | 32 (≈ 10.9 µg/mL) | 62.5 (≈ 21.3 µg/mL) | 62.5 (≈ 21.3 µg/mL) | 62.5 (≈ 21.3 µg/mL) | 32 (≈ 10.9 µg/mL) | 62.5 (≈ 21.3 µg/mL) | 62.5 (≈ 21.3 µg/mL) |  |  | 
COc1cc(Cl)ccc1C(=S)Nc1cccc(C(F)(F)F)c1 | 4 (≈ 1.38 µg/mL) | 8 (≈ 2.77 µg/mL) | 32 (≈ 11.1 µg/mL) | 32 (≈ 11.1 µg/mL) | 16 (≈ 5.53 µg/mL) | 32 (≈ 11.1 µg/mL) | 32 (≈ 11.1 µg/mL) | 16 (≈ 5.53 µg/mL) | 32 (≈ 11.1 µg/mL) | 32 (≈ 11.1 µg/mL) | 23 | 1.81 | 0.45
